Assay results reported in ChEMBL document CHEMBL3108772, “Discovery of Potent and Orally Active p53-MDM2 Inhibitors RO5353 and RO2468 for Potential Clinical Development” (ACS Med Chem Lett, 2014).
The source made the active and inactive calls. No cut-off for these calls is given here.

Columns and labels:
[1] = Total plasma clearance in C57 mouse at 0.64 mg/kg, iv; assay type: ADME, organism-based; set-up: dose 0.64 mg/kg, route intravenous
Method in brief: (§1)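 Single-dose PK in male C57 mice, given orally (PO) or intravenously (IV). Plasma exposure (AUC normalized to dose, Cmax) was taken from the oral arms. Clearance and t1/2 were taken from the IV arms. F is oral bioavailability.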

SJSA-1 [2] = assay: Antiproliferative activity against human SJSA cells expressing wild-type p53 by MTT assay
[3] = Oral bioavailability in C57 mouse at 25 mg/kg; assay type: ADME, organism-based; settings: in vivo; method in brief: as §1
[4] = Cmax in C57 mouse at 25 mg/kg, po; assay type: ADME, organism-based; set-up: dose 25 mg/kg, route oral; settings: in vivo; method in brief: as §1
[5] = Intrinsic clearance in human liver microsomes at […] preincubated for 5 mins followed by NADPH addition by LC-MS/MS analysis; assay type: ADME; settings: read-out: CLH
Mus musculus [6] = assay: AUC/dose in C57 mouse at 25 mg/kg, po; assay type: ADME, organism-based, Plasma; set-up: dose 25 mg/kg, route oral; settings: in vivo; method in brief: as §1
SJSA-1 [7] = assay: Antitumor activity against human SJSA1 cells xenografted in nude mouse assessed as tumor regression at 6.25 mg/kg, po qd administered for 2 weeks; assay type: functional, organism-based; set-up: dose 6.25 mg/kg
[8] = Apparent terminal half life in C57 mouse at 0.64 mg/kg, iv; assay type: ADME, organism-based; set-up: dose 0.64 mg/kg, route intravenous; settings: in vivo, read-out: betat1/2(app) (converted); method in brief: as §1
SW480 = assay: Antiproliferative activity against human SW480 cells expressing p53 mutant by MTT assay
HCT-116 = assay: Antiproliferative activity against human HCT116 cells expressing wild-type p53 by MTT assay; assay type: functional, cell-based
Method in brief: (§2)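 MTT antiproliferation assay in human cancer lines: SJSA, HCT116 and RKO are wild-type p53; SW480 is mutant p53. IC50 came from one experiment run in duplicate.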

Mus musculus [9] = assay: AUC/dose in C57 mouse at 10 mg/kg, po; assay type: ADME, organism-based, Plasma; set-up: dose 10 mg/kg, route oral; settings: in vivo; method in brief: as §1
RKO = assay: Antiproliferative activity against human RKO cells expressing wild-type p53 by MTT assay; assay type: functional, cell-based; method in brief: as §2
SJSA-1 [10] = assay: Antiproliferative activity against human SJSA cells expressing wild-type p53 by MTT assay
[11] = Cmax in C57 mouse at 10 mg/kg, po; assay type: ADME, organism-based; set-up: dose 10 mg/kg, route oral; settings: in vivo; method in brief: as §1
[12] = Apparent terminal half life in C57 mouse at 2.5 mg/kg, iv; assay type: ADME, organism-based; set-up: dose 2.5 mg/kg, route intravenous; settings: in vivo, read-out: betat1/2(app) (converted); method in brief: as §1
[13] = Oral bioavailability in C57 mouse at 10 mg/kg; assay type: ADME, organism-based; settings: in vivo; method in brief: as §1
[14] = Total plasma clearance in C57 mouse at 2.5 mg/kg, iv; assay type: ADME, organism-based; set-up: dose 2.5 mg/kg, route intravenous; method in brief: as §1
Mus musculus [15] = assay: Toxicity in nude mouse xenografted with human SJSA1 cells assessed as body weight loss at 3 to 20 mg/kg, po qd administered for 2 weeks; assay type: organism-based, SJSA-1; set-up: dose 3-20 mg/kg, route oral; settings: in vivo, 336 h
SJSA-1 [16] = assay: Antitumor activity against human SJSA1 cells xenografted in nude mouse assessed as tumor regression at 10 mg/kg, po qd administered for 2 weeks; assay type: functional, organism-based; set-up: dose 10 mg/kg
SJSA-1 [17] = assay: Antitumor activity against human SJSA1 cells xenografted in nude mouse assessed as tumor growth inhibition at 3 mg/kg, po qd administered for 2 weeks; assay type: functional, organism-based; set-up: dose 3 mg/kg
[18] = Apparent terminal half life in C57 mouse at 2 mg/kg, iv; assay type: ADME, organism-based; set-up: dose 2 mg/kg, route intravenous; settings: in vivo, read-out: betat1/2(app) (converted); method in brief: as §1
[19] = Oral bioavailability in C57 mouse at 5 mg/kg; assay type: ADME, organism-based; settings: in vivo; method in brief: as §1
[20] = Cmax in C57 mouse at 5 mg/kg, po; assay type: ADME, organism-based; set-up: dose 5 mg/kg, route oral; settings: in vivo; method in brief: as §1
[21] = Total plasma clearance in C57 mouse at 2 mg/kg, iv; assay type: ADME, organism-based; set-up: dose 2 mg/kg, route intravenous; method in brief: as §1
Mus musculus [22] = assay: AUC/dose in C57 mouse at 5 mg/kg, po; assay type: ADME, organism-based, Plasma; set-up: dose 5 mg/kg, route oral; settings: in vivo; method in brief: as §1

Which clearance [1] does the source give for `COc1cc(C(N)=O)ccc1NC(=O)[C@@H]1N[C@@H](CC(C)(C)C)[C@@]2(C(=O)Nc3cc(Cl)ccc32)[C@H]1c1cccc(Cl)c1F` here?
The clearance was 5.8 mL/min/kg.

And the IC50 (SJSA-1 [2])?
Its IC50 is 13 nM.

And the bioavailability [3]?
Its bioavailability is 92%.

What about the Cmax [4] of the same compound?
Its Cmax is 5800 ng/mL.

What about the CLint scaled [5] of the same compound?
Its CLint scaled is 7.5 mL/min/kg.

And the AUC/dose (Mus musculus [6])?
The AUC/dose was 3.7 µg·h/mL/mg/kg.

What about the Activity (SJSA-1 [7]) of the same compound?
The Activity was “Active”.

What about the half-life [8] of the same compound?
The half-life was 7.1 h.

What about the IC50 (SW480) of the same compound?
The IC50 was 5190 nM.

With `COc1cc(C(N)=O)ccc1NC(=O)C1NC(CC(C)(C)C)C2(C(=O)Nc3cc(Cl)ncc32)C1c1cccc(Cl)c1F` (racemic) as the compound, how does the IC50 (SJSA-1 [2]) read?
The IC50 was 14 nM.

What about the IC50 (SW480) of the same compound?
Its IC50 is 12800 nM.

For `COc1cc(C(N)=O)ccc1NC(=O)[C@@H]1N[C@@H](CC(C)(C)C)[C@@]2(C(=O)Nc3nc(Cl)ncc32)[C@H]1c1cccc(Cl)c1F` (racemic), which IC50 (SJSA-1 [2]) is on record?
Its IC50 is 90 nM.

What about the IC50 (SW480) of the same compound?
Its IC50 is 10700 nM.

With `COc1cc(C(=O)O)ccc1NC(=O)[C@@H]1N[C@@H](CC(C)(C)C)[C@@]2(C(=O)Nc3ccncc32)[C@H]1c1cccc(Cl)c1F` (racemic) as the compound, how does the IC50 (SJSA-1 [2]) read?
The IC50 was 22700 nM.

And the IC50 (SW480)?
Its IC50 is greater than 30000 nM.

Which results are given for `COc1cc(C(N)=O)ccc1NC(=O)[C@@H]1N[C@@H](CC(C)(C)C)[C@@]2(C(=O)Nc3cc(Cl)cnc32)[C@H]1c1cccc(Cl)c1F` (racemic)?
IC50 (SJSA-1 [2]): 42 nM; IC50 (SW480): 5900 nM

Which Activity (HCT-116) does the source give for `COc1cc(C(=O)O)ccc1NC(=O)[C@@H]1N[C@@H](CC(C)(C)C)[C@@]2(C(=O)Nc3cc(Cl)sc32)[C@H]1c1cccc(Cl)c1F` here?
The Activity was “Active”.

And the AUC/dose (Mus musculus [9])?
The AUC/dose was 0.08 µg·h/mL/mg/kg.

And the Activity (RKO)?
The Activity was “Active”.

What about the Activity (SJSA-1 [10]) of the same compound?
The Activity was “Active”.

What about the Cmax [11] of the same compound?
Its Cmax is 300 ng/mL.

What about the half-life [12] of the same compound?
Its half-life is 1.68 h.

And the bioavailability [13]?
Its bioavailability is 32%.

What about the clearance [14] of the same compound?
Its clearance is 68.6 mL/min/kg.

Which results are given for `COc1cc(C(N)=O)ccc1NC(=O)[C@@H]1N[C@@H](CC(C)(C)C)[C@@]2(C(=O)Nc3cc(Cl)sc32)[C@H]1c1cccc(Cl)c1F`?
Activity (HCT-116): Active; AUC/dose (Mus musculus [9]): 1.5 µg·h/mL/mg/kg; Activity (RKO): Active; Activity (Mus musculus [15]): Non-toxic; Activity (SJSA-1 [10]): Active; Cmax [11]: 1300 ng/mL; Activity (SJSA-1 [16]): Active; TGI (SJSA-1 [17]): Active; CLint scaled [5]: 2 mL/min/kg; half-life [12]: 3 h; bioavailability [13]: 92%; clearance [14]: 9.9 mL/min/kg

Which results are given for `COc1cc(C(N)=O)ccc1NC(=O)[C@@H]1N[C@@H](CC(C)(C)C)[C@@]2(C(=O)Nc3ccncc32)[C@H]1c1cccc(Cl)c1F` (racemic)?
IC50 (SJSA-1 [2]): 2110 nM; IC50 (SW480): 13400 nM

Which IC50 (SJSA-1 [2]) does the source give for `COc1cc(C(=O)O)ccc1NC(=O)[C@@H]1N[C@@H](CC(C)(C)C)[C@@]2(C(=O)Nc3ncccc32)[C@H]1c1cccc(Cl)c1F` (racemic) here?
The IC50 was 1370 nM.

What about the IC50 (SW480) of the same compound?
Its IC50 is greater than 30000 nM.

Which results are given for `COc1cc(C(=O)O)ccc1NC(=O)C1NC(CC(C)(C)C)C2(C(=O)Nc3cc(Cl)sc32)C1c1cccc(Cl)c1F` (racemic)?
IC50 (SJSA-1 [2]): 9 nM; IC50 (SW480): 29300 nM

For `COc1cc(C(=O)O)ccc1NC(=O)[C@@H]1N[C@@H](CC(C)(C)C)[C@@]2(C(=O)Nc3nc(Cl)ncc32)[C@H]1c1cccc(Cl)c1F` (racemic), which IC50 (SJSA-1 [2]) is on record?
The IC50 was 100 nM.

What about the IC50 (SW480) of the same compound?
Its IC50 is greater than 30000 nM.

Which Activity (HCT-116) does the source give for `COc1cc(C(N)=O)ccc1NC(=O)[C@@H]1N[C@@H](CC(C)(C)C)[C@@]2(C(=O)Nc3cc(Cl)ncc32)[C@H]1c1cccc(Cl)c1F` here?
The Activity was “Active”.

What about the half-life [18] of the same compound?
Its half-life is 3 h.

And the Activity (RKO)?
Its Activity is “Active”.

What about the Activity (Mus musculus [15]) of the same compound?
The Activity was “Non-toxic”.

What about the Activity (SJSA-1 [10]) of the same compound?
Its Activity is “Active”.

And the bioavailability [19]?
Its bioavailability is 46%.

And the Cmax [20]?
The Cmax was 2100 ng/mL.

And the Activity (SJSA-1 [16])?
The Activity was “Active”.

What about the clearance [21] of the same compound?
The clearance was 1.8 mL/min/kg.

And the TGI (SJSA-1 [17])?
Its TGI is “Active”.

And the CLint scaled [5]?
Its CLint scaled is 10.2 mL/min/kg.

What about the AUC/dose (Mus musculus [22]) of the same compound?
The AUC/dose was 4.2 µg·h/mL/mg/kg.

Which IC50 (SJSA-1 [2]) does the source give for `COc1cc(C(N)=O)ccc1NC(=O)C1NC(CC(C)(C)C)C2(C(=O)Nc3cc(Cl)sc32)C1c1cccc(Cl)c1F` (racemic) here?
Its IC50 is 11 nM.

And the IC50 (SW480)?
The IC50 was 7870 nM.

What does the source list for `COc1cc(C(=O)O)ccc1NC(=O)[C@@H]1N[C@@H](CC(C)(C)C)[C@@]2(C(=O)Nc3nc(Cl)ccc32)[C@H]1c1cccc(Cl)c1F` (racemic)?
IC50 (SJSA-1 [2]): 45 nM; IC50 (SW480): 15400 nM

Which IC50 (SJSA-1 [2]) does the source give for `COc1cc(C(=O)O)ccc1NC(=O)[C@@H]1N[C@@H](CC(C)(C)C)[C@@]2(C(=O)Nc3cc(Cl)ncc32)[C@H]1c1cccc(Cl)c1F` (racemic) here?
The IC50 was 43 nM.

What about the IC50 (SW480) of the same compound?
The IC50 was greater than 30000 nM.

With `COc1cc(C(N)=O)ccc1NC(=O)[C@@H]1N[C@@H](CC(C)(C)C)[C@@]2(C(=O)Nc3nc(Cl)ccc32)[C@H]1c1cccc(Cl)c1F` (racemic) as the compound, how does the IC50 (SJSA-1 [2]) read?
Its IC50 is 67 nM.

What about the IC50 (SW480) of the same compound?
Its IC50 is 5260 nM.

For `COc1cc(C(=O)O)ccc1NC(=O)[C@@H]1N[C@@H](CC(C)(C)C)[C@@]2(C(=O)Nc3cc(Cl)cnc32)[C@H]1c1cccc(Cl)c1F` (racemic), which IC50 (SJSA-1 [2]) is on record?
Its IC50 is 61 nM.

What about the IC50 (SW480) of the same compound?
The IC50 was greater than 30000 nM.
